From PubChem BioAssay
Cneo AK release: Cryptococcus neoformans cell lysis inducers, primary screen, AK release luminescence, single concentration; C. neoformans lysis, adenylate kinase release luminescence, 4 h; normalised: neutral wells 0, clomiphene wells 100; lysis activity, % at 15 µM; actives 0.2% (n = 360,000); AID 651654, 2012;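 active = mean lysis activity across replicates of at least 80%, whatever share of replicates individually reach that level; inactive = mean lysis activity below 80%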
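Material – Cryptococcus neoformans yeast cells · Quantity – 5 × 10^6 yeast cells/mL · Buffer or medium – YPD medium · Compound – single dose · Timing – 4 h static compound exposure, 37 °C, read 1 h post-reagent · Signal – adenylate kinase release luminescence · Read-out basis – lysis from increased AK signal · Benchmarks – Clomiphene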
CAL PDZ FP-1: CAL PDZ peptide-binding inhibitors, primary screen, biochemical, fluorescence polarization, Cer-tagged CAL PDZ, HTS; actives 0.02% (n = 330,000); purified CAL PDZ, TMR-peptide fluorescence polarization, 1 h; inhibition, % at 20 µM; Golgi-associated PDZ and coiled-coil motif-containing protein (Homo sapiens), Q9HD26; AID 504414, 2011;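 active = highest replicate inhibition of at least 40%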
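System: purified tagged CAL PDZ domain construct (CerCALP). Schedule: 1 h incubation at room temperature before polarization reading. Medium: 25 mM sodium phosphate pH 7.4, 150 mM NaCl, TCEP, IgG, Thesit. Read-out: percent inhibition from loss of millipolarization. Measured by: FP readout, S and P plane fluorescence. Probe or stimulus: fluorescent TMR peptide probe.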
PglD DTNB: C. jejuni PglD acetyltransferase inhibitors, primary screen, biochemical, DTNB colorimetric, single point | inhibition, % at 12.5 µM | actives 0.098% (n = 360,000) | purified PglD enzyme, DTNB colorimetric CoA detection; in the data active = inhibition above about 16%, passing the limit was not always enough
miR122 inh: miR-122 Renilla sensor signal increase in Huh7, primary screen, miR-122 inhibitor project, cell-based, single point, plate reader | Huh7 miR-122 Renilla luciferase sensor, 48 h; neutral wells = 0, positive control = 100 | activation (reporter increase), % at 12.5 µM | actives 0.3% (n = 340,000);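 active = mean replicate activation score at least 90 and every replicate individually at or above 90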;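 note: higher luciferase means less miR-122 activity so hits act as miR-122 inhibitors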
CAL PDZ FP-2: untagged CAL PDZ binding inhibitors, primary screen, biochemical, fluorescence polarization, HTS; AID 602252, 2012; purified CAL PDZ, TMR-peptide fluorescence polarization, 1 h; actives 0.92% (n = 300,000); Golgi-associated PDZ and coiled-coil motif-containing protein (Homo sapiens), Q9HD26; inhibition, % at 24.9 µM;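 active = mean inhibition of at least 30% with at least half of replicates also reaching 30%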
Numbers stand for hits; . = inactive; / = no result given; [ ] = another dose, or the depositor's remark. The list is not random: actives were taken first. Their share in the collection is about 1.1%.

SMILES	Cneo AK release	CAL PDZ FP-1	PglD DTNB	miR122 inh	CAL PDZ FP-2
COCCNC(=O)C[C@H]1CC[C@H]2[C@@H](COC[C@@H](O)CN2Cc2ccc(Cl)c(Cl)c2)O1	.	/	.	.	/
COc1ccc(NC(=S)N2CCC(Cc3ccccc3)CC2)cc1OC	.	.	.	.	.
C[C@H](NC(=O)C[C@@H]1CC[C@H]2[C@@H](COC[C@@H](O)CN2C(=O)Nc2cc(Cl)cc(Cl)c2)O1)c1ccccc1	.	/	.	.	/
C[C@@H]1CN([C@H](C)CO)C(=O)c2cccc(NS(C)(=O)=O)c2O[C@H]1CN(C)Cc1ccc(C(=O)O)cc1	.	/	.	.	/
COc1ccc(C(=O)C2CCCN(C(=O)c3c4c(nn3C)CCCC4)C2)cc1F (stereo unspecified)	/	.	/	/	.
NCCCCCCNC(=O)[C@H]1C[C@H]2C(=O)N[C@@H](Cc3ccccc3)C(=O)N2[C@H]1c1cccc(OCCO)c1	.	/	.	/	/
COCC(=O)N1CC[C@@H]2[C@H]1c1cc(-c3cccc(OC)c3)ccc1N(C)[C@@H]2CO	.	/	.	.	/
C[C@@H]1CN([C@@H](C)CO)C(=O)Cc2cc(NS(=O)(=O)c3ccc(Cl)cc3)ccc2O[C@@H]1CN(C)Cc1ccc2c(c1)OCO2	.	/	.	.	/
Cc1cc(C)cc(NS(=O)(=O)c2ccc(-c3cnc(C4CC4)o3)cc2)c1	.	.	.	375	.
COCCNS(=O)(=O)c1cc(-c2nn(C)c(=O)c3ccccc23)ccc1C	.	.	.	.	.
Fc1ccc(Cn2cc(C(=S)N3CCOCC3)c3ccccc32)cc1	.	.	.	.	52
C[C@@H]1CN([C@H](C)CO)C(=O)c2cc(C#Cc3ccncc3)cnc2O[C@H]1CN(C)C(=O)c1ccccc1F	.	/	.	.	/
C[C@@H]1CN([C@@H](C)CO)C(=O)c2cc(C#C[C@@H](C)O)cnc2O[C@@H]1CN(C)C(=O)c1ccccc1	.	/	.	.	/
O=C(CSc1nnc(CNC(=O)c2ccccc2F)o1)NCc1ccco1	.	.	.	.	62
O=C(CSc1ncnc2c1cnn2-c1ccc(Cl)cc1)NCc1ccc2c(c1)OCO2	600	.	.	.	.
CCCN1C[C@H](C)[C@@H](OC)CN(C)C(=O)c2cc(NC(=O)c3cccc(F)c3)ccc2OC[C@H]1C	116.9	/	.	.	/
O=C(Nc1cccc(F)c1)N[C@H]1CC[C@@H](CCNS(=O)(=O)c2cccc(Cl)c2)O[C@@H]1CO	106	/	.	/	/
CC1CN(CCCCOc2ccc(C(C)C)cc2)CC(C)O1 (stereo unspecified)	.	.	.	.	.
Cc1noc(C)c1S(=O)(=O)N(CC(=O)NCc1ccc(F)cc1)c1ccc(C(C)C)cc1	.	.	.	.	44
O=C(c1cc(Cl)ccc1F)N1CCCC(Nc2ccc3c(c2)OCCO3)C1 (stereo unspecified)	.	.	.	.	37
CC(C)N(C(=O)COC(=O)c1cccc(N(C)C)c1)c1ccccc1	.	.	.	/	49.1
Cc1cccc(NC(=S)NCc2ccc3c(c2)OCO3)c1C	/	.	/	/	50
CCCCNC(=O)CCc1c(C)nc2nc(-c3cc(OC)cc(OC)c3)nn2c1C	.	.	.	.	.
Cc1ccc2c(c1)c(C1=NC(=S)NC1=O)c(O)n2C	/	.	/	/	30
Cc1ccc(C(=O)NC2CCCN(c3ccc(C(F)(F)F)cn3)C2)cn1 (stereo unspecified)	.	.	.	/	45
SMILES	Cneo AK release	CAL PDZ FP-1	PglD DTNB	miR122 inh	CAL PDZ FP-2
OCC[C@@H]1C[C@@H](O)[C@H](O)[C@@]2(CCCc3ccccc3O2)O1	.	.	.	.	.
CC(C)c1cc(C(=O)N2CCCC(N3CCN(c4ccc(F)cc4)CC3)C2)no1 (stereo unspecified)	.	.	.	.	57
C[C@@H]1CN([C@@H](C)CO)C(=O)c2cc(NC(=O)Nc3ccc(C(F)(F)F)cc3)ccc2O[C@@H](C)CCCCO[C@@H]1CN(C)Cc1ccncc1	.	/	.	.	/
COc1ccccc1NS(=O)(=O)c1cc(NC(=O)c2ccco2)ccc1N1CCOCC1	/	.	/	/	.
CCOc1ccc2cc(S(=O)(=O)N3CCCCC3)ccc2c1	.	.	.	.	60
CCOC(=O)c1cc2cc3ccccc3cc2[nH]1	.	.	.	.	.
CCc1nc2ccc(C(=O)N3CCN(C(=O)c4ccco4)CC3)cn2c1N(C)Cc1ccc(OC)cc1	.	/	.	.	/
O=C(NC[C@H]1[C@@H](c2ccccc2)[C@H](CO)N1C(=O)Cc1cccnc1)C1CCC1	.	/	.	.	/
CC(C)(C)S(=O)(=O)c1cnc(N2CCCCC2)nc1N	/	.	/	/	50
CCn1ccnc1CN1CCc2c([nH]c3ccccc23)C1CC(C)C (stereo unspecified)	/	.	/	/	/
CN(C)S(=O)(=O)c1ccc(NC=C(C#N)C#N)cc1	138	.	.	.	.
COc1ccc(NC(=S)Nc2ccc(S(=O)(=O)N3CCOCC3)cc2)c(OC)c1	/	.	/	/	.
C[C@@H]1CCCCO[C@@H](CN(C)C(=O)CCCN(C)C)[C@@H](C)CN([C@H](C)CO)C(=O)c2cc(NC(=O)Cc3ccccc3)ccc2O1	103.8	/	.	.	/
C[C@@H]1CN([C@@H](C)CO)C(=O)Cc2cc(NC(=O)Nc3ccc(C(F)(F)F)cc3)ccc2O[C@@H]1CN(C)C(=O)Nc1cccc2ccccc12	.	/	.	264.9[16.7 µM]	/
O=C(Oc1ccccc1)N1CCOCC1	.	.	.	.	74
COc1ccc(OCCSc2nnc(C(C)NC(=O)c3ccccc3F)n2C)cc1 (stereo unspecified)	/	.	/	/	107
C[C@H]1CN([C@@H](C)CO)C(=O)c2cc(NS(=O)(=O)c3ccc(F)cc3)ccc2O[C@@H]1CN(C)S(=O)(=O)c1cccs1	.	/	.	.	/
CCCNC(=O)[C@H]1[C@H](CO)[C@H]2Cn3c(ccc(-c4cccnc4)c3=O)[C@H]2N1C(=O)c1ccccc1F	.	/	.	/	/
COc1ccccc1-c1cnc2c(c1)C(=O)N([C@@H](C)CO)C[C@@H](C)[C@H](CN(C)Cc1ccc(C(=O)O)cc1)O2	.	/	.	.	/
CCCC#Cc1ccc2c(c1)O[C@@H](CN(C)C(=O)c1ccccn1)[C@H](C)CN([C@@H](C)CO)S2(=O)=O	.	/	.	.	/
O=c1ccc2c(-c3ccccc3)c3ccc(O)cc3oc-2c1	.	/	.	.	.
CC(C)CNC(=O)C(=O)NC1CCCC1	.	.	.	.	.
O=C(Nc1ccccc1F)N1C[C@@H]2[C@H](c3ccccc31)[C@H](CO)N2C(=O)Cc1ccccc1	.	/	.	.	/
COc1ccc(S(=O)(=O)Nc2cccc3c2O[C@H](CN(C)S(=O)(=O)c2ccccc2)[C@H](C)CN([C@@H](C)CO)C3=O)cc1	.	/	.	.	/
C/C(=N\OC(=O)c1cccc(C(F)(F)F)c1)c1sc(-c2ccccc2)nc1C	.	.	.	.	52
